Test results as given in ChEMBL document CHEMBL3232848, “Design and synthesis of high affinity inhibitors of Plasmodium falciparum and Plasmodium vivax N-myristoyltransferases directed by ligand efficiency dependent lipophilicity (LELP)” (J Med Chem, 2014).

Tests used:
[1] = Inhibition of human N-myristoyltransferase using H-Gly-Ser-Asn-Lys-Ser-Lys-Pro-Lys-NH2 as substrate by CPM fluorescence assay
Procedure, shortened: (§1)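 IC50 values (mean of two or more determinations) were converted to Ki by Cheng–Prusoff using substrate concentration and Km. For PfNMT, Km was 3.64 μM and substrate was 4.00 μM. The human enzyme values refer to HsNMT1.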

[2] = target: T1, Glycylpeptide N-tetradecanoyltransferase (Plasmodium falciparum (isolate 3D7), UniProt Q8ILW6); test: Inhibition of Plasmodium falciparum N-myristoyltransferase by CPM fluorescence assay; procedure, shortened: as §1
T1 sequence (Q8ILW6 whole entry): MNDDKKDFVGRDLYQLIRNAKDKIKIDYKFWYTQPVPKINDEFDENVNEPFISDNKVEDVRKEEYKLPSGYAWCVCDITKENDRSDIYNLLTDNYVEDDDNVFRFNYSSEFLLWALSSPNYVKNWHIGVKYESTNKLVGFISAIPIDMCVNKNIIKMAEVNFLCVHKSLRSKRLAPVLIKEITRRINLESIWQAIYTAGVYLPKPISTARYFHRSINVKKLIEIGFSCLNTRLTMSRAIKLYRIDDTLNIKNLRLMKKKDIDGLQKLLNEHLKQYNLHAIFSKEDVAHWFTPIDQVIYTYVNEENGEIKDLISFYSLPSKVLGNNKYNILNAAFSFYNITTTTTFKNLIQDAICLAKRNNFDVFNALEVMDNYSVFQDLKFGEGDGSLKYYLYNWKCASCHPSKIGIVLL

[3] = Inhibition of Plasmodium vivax N-myristoyltransferase by CPM fluorescence assay; procedure, shortened: as §1
Plasmodium falciparum [4] = test: Antimicrobial activity against late stage trophozoite form of Plasmodium falciparum 3D7 infected in RBCs after 48 hrs by SYBR green viability assay; assay type: functional, organism-based; settings: 3D7, 96 h, in the assay text read “after 96 hrs” for “after 48 hrs”
Procedure, shortened: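 Synchronous 3D7 late trophozoites (33–36 h) were used at 0.1–0.2% parasitemia and 2% hematocrit in washed, buffy-coat-free RBCs, in RPMI 1640 with Albumax, gentamycin and L-glutamine. Seven dilutions from 10.0 to 0.014 μM were run in duplicate at 37 °C under 5% CO2, 5% O2, 90% N2. Drug was replaced at 48 h and incubation continued to 96 h. Read-out was SYBR Green I in saponin/Triton lysis buffer, then fluorescence converted to % growth.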

Plasmodium berghei = test: Antimicrobial activity against Plasmodium berghei sporozoites infected in 12 hrs compound pretreated human HepG2 cells assessed as reduction in viability of exoerythrocytic forms measured after 48 hrs of incubation by luciferase bioluminescence assay; assay type: functional, organism-based
Procedure, shortened: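 HepG2-A16-CD81EGFP cells expressing GFP-CD81 were grown in DMEM with 10% FCS, glutamine and penicillin/streptomycin at 37 °C, 5% CO2. They were seeded at 3000 cells/well 24 h before infection. Cells were pretreated 12 h with a 12-point dilution series, then infected with luciferase-expressing P. berghei sporozoites (1000/well). Exoerythrocytic form viability was read by bioluminescence after 48 h. EC50 came from a four-parameter variable-slope fit, mean of two determinations.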

[5] = Cytotoxicity against human HepG2 cells after 72 hrs by MTS assay; assay type: cell-based; settings: read-out: LD50
Procedure, shortened: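 HepG2 cells grown in DMEM with 10% FBS and penicillin/streptomycin, 37 °C, 5% CO2, seeded at 5000 cells/well. Seven-point dilution series in medium from a 50 mM DMSO stock; DMSO/medium and puromycin control wells. Incubated 72 h, then MTS/PMS added for 4 h and read at 490 nm. LD50 by nonlinear regression, mean of six determinations.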

Plasmodium falciparum [6] = test: Antimicrobial activity against blood-stage Plasmodium falciparum 3D7 assessed as inhibition of [3H]hypoxanthine incorporation after 48 hrs by liquid scintillation counting; assay type: functional, organism-based
Plasmodium falciparum [7] = test: Antimicrobial activity against blood-stage Plasmodium falciparum NF54 assessed as inhibition of [3H]hypoxanthine incorporation after 48 hrs by liquid scintillation counting; assay type: functional, organism-based
Procedure, shortened: (§2)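 Modified Desjardins method. Drug was serially diluted 2-fold, and infected blood was added at 0.3% parasitemia and 2.5% hematocrit. Uninfected blood and drug-free wells served as controls. Plates were held at 37 °C under 93% N2, 4% CO2, 3% O2. After 48 h, [3H]hypoxanthine (0.5 μCi/well) was added for a further 24 h, then cells were harvested and scintillation counted. Counts were taken as % of untreated controls, with IC50 by logit regression.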

Plasmodium falciparum [8] = test: Antimicrobial activity against blood-stage Plasmodium falciparum K1 assessed as inhibition of [3H]hypoxanthine incorporation after 48 hrs by liquid scintillation counting; assay type: functional, organism-based; procedure, shortened: as §2
Plasmodium falciparum [9] = test: Antimicrobial activity against blood-stage Plasmodium falciparum Dd2 assessed as inhibition of [3H]hypoxanthine incorporation after 48 hrs by liquid scintillation counting; assay type: functional; procedure, shortened: as §2
[10] = Aqueous solubility of the compound; assay type: physicochemical
[11] = Selectivity ratio of Ki for human N-myristoyltransferase to Ki for Plasmodium falciparum N-myristoyltransferase
[12] = Selectivity ratio of Ki for human N-myristoyltransferase to Ki for Plasmodium vivax N-myristoyltransferase
Plasmodium falciparum [13] = test: Ratio of EC50 for blood-stage Plasmodium falciparum Dd2 to EC50 for blood-stage Plasmodium falciparum NF54; assay type: functional
[14] = Selectivity ratio of LD50 for human HepG2 cells to EC50 for blood-stage Plasmodium falciparum 3D7; assay type: ADME, cell-based; settings: read-out: Ratio LD50/EC50
[15] = Selectivity ratio of LD50 for human HepG2 cells to EC50 for blood-stage Plasmodium falciparum NF54; assay type: ADME, cell-based; settings: read-out: Ratio LD50/EC50
[16] = Selectivity ratio of LD50 for human HepG2 cells to EC50 for blood-stage Plasmodium falciparum K1; assay type: ADME, cell-based; settings: read-out: Ratio LD50/EC50
[17] = Selectivity ratio of LD50 for human HepG2 cells to EC50 for blood-stage Plasmodium falciparum Dd2; assay type: ADME, cell-based; settings: read-out: Ratio LD50/EC50

SMILES | Ki [1] [nM] | Ki [2] [nM] | Ki [3] [nM] | EC50 (Plasmodium falciparum [4]) [nM] | other results
COc1cccc(CCOC(=O)c2sc3ccccc3c2OC2CCNCC2)c1 | 2200 | 120 | 59 | 4200 | 
COc1cc(CCOC(=O)c2sc3ccccc3c2OC2CCNCC2)cc(OC)c1 | 31 | 26 | 9 | 1410 | 
COC(c1ccccc1)c1nnc(-c2sc3ccccc3c2OC2CCNCC2)o1 (racemic) | 3950 | 212 | 81 |  | 
O=C1C(O)=C([C@H]2CC[C@H](c3ccc(Cl)cc3)CC2)C(=O)c2ccccc21 [ATOVAQUONE] |  |  |  |  | EC50 (Plasmodium berghei): 0.5 nM; CC50 at 72 h [5]: > 10000 nM
FC(F)(c1ccccc1)c1nnc(-c2sc3ccccc3c2OC2CCNCC2)o1 | 2770 | 391 | 182 |  | 
Cc1nn(C)c(C)c1CCc1nnc(-c2sc3ccccc3c2OC2CCNCC2)o1 | 824 | 124 | 32 |  | 
Clc1cccc(Cc2noc(-c3sc4ccccc4c3OC3CCNCC3)n2)c1 | 871 | 163 | 58 | 1210 | 
Cc1n[nH]c(C)c1CCc1nnc(-c2sc3ccccc3c2OC2CCNCC2)o1 | 2250 | 226 |  |  | 
c1ccc(Cc2n[nH]c(-c3sc4ccccc4c3OC3CCNCC3)n2)cc1 | 893 | 270 | 71 |  | 
O=C(OCCc1ccccc1)c1sc2ccccc2c1OC1CCNCC1 | 10400 | 677 | 72 | 5600 | 
c1ccc(Cc2nc(-c3sc4ccccc4c3OC3CCNCC3)no2)cc1 | 1190 | 120 | 13 |  | 
c1ccc(Cc2noc(-c3sc4ccccc4c3OC3CCNCC3)n2)cc1 | 788 | 71 | 16 | 2300 | 
COc1cccc(Cc2nc(-c3sc4ccccc4c3OC3CCNCC3)no2)c1 | 100 | 50 | 6 | 3260 | 
CC(c1ccccc1)c1nnc(-c2sc3ccccc3c2OC2CCNCC2)o1 (racemic) | 2070 | 334 | 77 |  | 
c1ccc(C2(c3nnc(-c4sc5ccccc5c4OC4CCNCC4)o3)CC2)cc1 | 976 | 98 | 34 |  | 
Cc1nn(C)c(C)c1Cc1nnc(-c2sc3ccccc3c2OC2CCNCC2)o1 | 60 | 8 | 2 | 302 | IC50 [2]: 17 nM; EC50 (Plasmodium falciparum [6]): 302 nM; EC50 (Plasmodium falciparum [7]): 232 nM; EC50 (Plasmodium falciparum [8]): 339 nM; EC50 (Plasmodium falciparum [9]): 916 nM; EC50 (Plasmodium berghei): 372 nM; CC50 at 72 h [5]: 12300 nM; solubility [10]: > 8 mM; Ratio Ki [11]: 8; Ratio Ki [12]: 30; Ratio EC50 (Plasmodium falciparum [13]): <4; selectivity ratio [14]: ≤ 40; selectivity ratio [15]: ≤ 40; selectivity ratio [16]: ≤ 40; selectivity ratio [17]: 14
Cc1n[nH]c(C)c1Cc1nnc(-c2sc3ccccc3c2OC2CCNCC2)o1 | 1540 | 55 | 75 | 2010 | Ratio Ki [11]: 30

SMILES | Ki [1] [nM] | Ki [2] [nM] | Ki [3] [nM] | EC50 (Plasmodium falciparum [4]) [nM] | other results
c1ccc(Cc2nnc(-c3sc4ccccc4c3OC3CCNCC3)o2)cc1 | 1370 | 77 | 39 | 9500 | 
c1ccc(CCc2noc(-c3sc4ccccc4c3OC3CCNCC3)n2)cc1 | 1540 | 247 | 57 | 3790 | 
CCN(CC)CCCC(C)Nc1ccnc2cc(Cl)ccc12 (configuration not stated) [CHLOROQUINE] |  |  |  |  | EC50 (Plasmodium falciparum [6]): 6 nM; EC50 (Plasmodium falciparum [7]): 13 nM; EC50 (Plasmodium falciparum [8]): 255 nM; EC50 (Plasmodium falciparum [9]): 328 nM; EC50 (Plasmodium berghei): > 10000 nM
CC(C)(c1ccccc1)c1nnc(-c2sc3ccccc3c2OC2CCNCC2)o1 | 1550 | 152 | 32 |  | 
O=C(NCCOc1ccccc1)c1sc2ccccc2c1OC1CCNCC1 | > 100000 | > 10000 | 2210 |  | 
Cc1noc(C)c1Cc1nnc(-c2sc3ccccc3c2OC2CCNCC2)o1 | 1050 | 113 | 38 | 5020 | Ratio Ki [11]: 8
COc1cccc(Cc2noc(-c3sc4ccccc4c3OC3CCNCC3)n2)c1 | 192 | 51 | 8 | 1450 | 
Cc1noc(C)c1CCc1nnc(-c2sc3ccccc3c2OC2CCNCC2)o1 | 709 | 186 | 47 |  | 
COc1cc(Cc2nc(-c3sc4ccccc4c3OC3CCNCC3)no2)cc(OC)c1 | 50 | 15 | 8 | 3500 | 
COc1cccc(Cc2nnc(-c3sc4ccccc4c3OC3CCNCC3)o2)c1 | 428 | 33 | 18 | 5500 | Ratio Ki [11]: 13; Ratio Ki [12]: 24
O=C(OCCCc1ccccc1)c1sc2ccccc2c1OC1CCNCC1 | 1160 | 3970 | 66 |  | 
O=C(NCCCc1ccccc1)c1sc2ccccc2c1OC1CCNCC1 | > 100000 | > 10000 | 2530 |  | 
O=C(OCCOc1ccccc1)c1sc2ccccc2c1OC1CCNCC1 | 1870 | 1130 | 123 |  | 
COc1cc(Cc2noc(-c3sc4ccccc4c3OC3CCNCC3)n2)cc(OC)c1 | 207 | 15 | 5 | 2490 | 
O=C(NCCc1ccccc1)c1sc2ccccc2c1OC1CCNCC1 | > 100000 | > 10000 | 3780 |  | 
OC(c1ccccc1)c1nnc(-c2sc3ccccc3c2OC2CCNCC2)o1 (racemic) | 2450 | 125 | 35 | 7340 | 
c1ccc(C(c2ccccc2)c2nnc(-c3sc4ccccc4c3OC3CCNCC3)o2)cc1 | 1920 | 465 | 142 |  | 
